In brackets after ≈: the same amount, converted by molar mass.
How the values were obtained:
Cutibacterium acnes [1] = assay: Antibacterial activity against drug-resistant Propionibacterium acnes EG7NS after 72 hrs; format: functional
Method in brief: (§1)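 MBC for P. acnes followed MIC assays by standard methodology. Samples were plated on Wilkins-Chalgren agar, incubated anaerobically in GENbox jars at 35 to 37°C, and examined for growth after 72 h.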

Cutibacterium acnes [2] = assay: Antibacterial activity against drug-resistant Propionibacterium acnes GE46EB after 48 hrs by broth microdilution method; format: functional
Method in brief: (§2)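 Broth microdilution MIC in Wilkins-Chalgren broth without lysed horse blood, following CLSI anaerobe guidelines. Plates were held in anaerobic jars with atmosphere generators (O2 <0.1% by 2.5 h, CO2 >15% by 24 h) at 35 to 37°C for 48 h. Growth was read with an illuminated plate reader and magnifying mirror.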

Staphylococcus aureus [3] = assay: Antibacterial activity against borderline oxacillin-resistant Staphylococcus aureus after 20 to 24 hrs by broth microdilution method
Cutibacterium acnes [4] = assay: Antibacterial activity against drug-resistant Propionibacterium acnes P429:1 (BC) after 48 hrs by broth microdilution method; format: functional; method in brief: as §2
Cutibacterium acnes [5] = assay: Antibacterial activity against drug-resistant Propionibacterium acnes SP64E after 48 hrs by broth microdilution method; format: functional; method in brief: as §2
Cutibacterium acnes [6] = assay: Antibacterial activity against drug-resistant Propionibacterium acnes OK8/97 after 48 hrs by broth microdilution method; format: functional; method in brief: as §2
Cutibacterium acnes [7] = assay: Antibacterial activity against drug-resistant Propionibacterium acnes P322:2 after 48 hrs by broth microdilution method; format: functional; method in brief: as §2
[8] = system: Streptococcus equi subsp. zooepidemicus; assay: Antibacterial activity against Streptococcus equi subsp. zooepidemicus after 48 hrs by broth microdilution method; format: functional
Cutibacterium acnes [9] = assay: Antibacterial activity against drug-resistant Propionibacterium acnes P:413 after 48 hrs by broth microdilution method; format: functional; method in brief: as §2
Cutibacterium acnes [10] = assay: Antibacterial activity against drug-resistant Propionibacterium acnes SW101CDA after 48 hrs by broth microdilution method; format: functional; method in brief: as §2
Cutibacterium acnes [11] = assay: MBC/MIC ratio of Propionibacterium acnes P95; format: functional
Method in brief: (§3)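 MIC by CLSI broth microdilution in Wilkins-Chalgren broth in anaerobic jars (O2 <0.1%, CO2 >15%), read after 48 h at 35–37°C on an illuminated plate reader. For MBC, samples were plated onto Wilkins-Chalgren agar and incubated anaerobically for 72 h at 35–37°C before growth was scored.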

[12] = system: Staphylococcus epidermidis; assay: Antibacterial activity against Staphylococcus epidermidis after 48 hrs by broth microdilution method; format: functional
Cutibacterium acnes [13] = assay: Antibacterial activity against drug-resistant Propionibacterium acnes SW26 after 48 hrs by broth microdilution method; format: functional; method in brief: as §2
Cutibacterium acnes [14] = assay: Antibacterial activity against drug-resistant Propionibacterium acnes P401:5 after 48 hrs by broth microdilution method; format: functional; method in brief: as §2
[15] = system: Propionibacterium granulosum; assay: Antibacterial activity against drug-resistant Propionibacterium granulosum QK6/92 after 48 hrs by broth microdilution method
Cutibacterium acnes [16] = assay: Antibacterial activity against drug-resistant Propionibacterium acnes SW11 after 48 hrs by broth microdilution method; format: functional; method in brief: as §2
Cutibacterium acnes [17] = assay: Antibacterial activity against drug-resistant Propionibacterium acnes D-04/97 after 48 hrs by broth microdilution method; format: functional; method in brief: as §2
[18] = Antibacterial activity against Streptococcus dysgalactiae subsp. dysgalactiae after 48 hrs by broth microdilution method; format: functional
Cutibacterium acnes [19] = assay: Antibacterial activity against drug-resistant Propionibacterium acnes SW101T after 48 hrs by broth microdilution method; format: functional; method in brief: as §2
[20] = system: Corynebacterium diphtheriae; assay: Antibacterial activity against Corynebacterium diphtheriae after 48 hrs by broth microdilution method; format: functional
Method in brief: (§4)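 Broth microdilution per CLSI in cation-adjusted Mueller-Hinton broth supplemented with 0.5% (vol/vol) Tween 80. Plates incubated at 35°C in ambient air for 44 to 48 h, then read visually. MICs in μg/ml; a geometric mean MIC was calculated across the corynebacterial strains.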

Cutibacterium acnes [21] = assay: Antibacterial activity against drug-resistant Propionibacterium acnes SW17 after 48 hrs by broth microdilution method; format: functional; method in brief: as §2
Cutibacterium acnes [22] = assay: Antibacterial activity against drug-resistant Propionibacterium acnes P429:1 (SC) after 48 hrs by broth microdilution method; format: functional; method in brief: as §2
Cutibacterium acnes [23] = assay: Antibacterial activity against drug-resistant Propionibacterium acnes P95 after 48 hrs by broth microdilution method; format: functional; method in brief: as §2
Streptococcus pyogenes = assay: Antibacterial activity against Streptococcus pyogenes after 20 to 24 hrs by broth microdilution method
Cutibacterium acnes [24] = assay: Antibacterial activity against drug-resistant Propionibacterium acnes P425:1 after 48 hrs by broth microdilution method; format: functional; method in brief: as §2
Cutibacterium acnes [25] = assay: MBC/MIC ratio of Propionibacterium acnes SW3CD; format: functional; method in brief: as §3
[26] = system: Corynebacterium amycolatum; assay: Antibacterial activity against Corynebacterium amycolatum after 48 hrs by broth microdilution method; format: functional; method in brief: as §4
[27] = system: Corynebacterium minutissimum; assay: Antibacterial activity against Corynebacterium minutissimum after 48 hrs by broth microdilution method; format: functional; method in brief: as §4
Cutibacterium acnes [28] = assay: Antibacterial activity against drug-resistant Propionibacterium acnes EG3NS after 48 hrs by broth microdilution method; format: functional; method in brief: as §2
Cutibacterium acnes [29] = assay: Antibacterial activity against drug-resistant Propionibacterium acnes GE4E after 48 hrs by broth microdilution method; format: functional; method in brief: as §2
[30] = system: Propionibacterium granulosum; assay: Antibacterial activity against drug-resistant Propionibacterium granulosum NCTC-11865 after 48 hrs by broth microdilution method; format: functional; conditions: Cutibacterium granulosum, NCTC-11865, 48 h; method in brief: as §2
Staphylococcus aureus [31] = assay: Antibacterial activity against methicillin-susceptible Staphylococcus aureus after 48 hrs by broth microdilution method; format: functional
Cutibacterium acnes [32] = assay: Antibacterial activity against drug-resistant Propionibacterium acnes FG7E after 48 hrs by broth microdilution method; format: functional; method in brief: as §2
Cutibacterium acnes [33] = assay: Antibacterial activity against drug-resistant Propionibacterium acnes EG13NS after 48 hrs by broth microdilution method; format: functional; method in brief: as §2
Cutibacterium acnes [34] = assay: Antibacterial activity against drug-resistant Propionibacterium acnes SW54EA after 48 hrs by broth microdilution method; format: functional; method in brief: as §2
Cutibacterium acnes [35] = assay: Antibacterial activity against drug-resistant Propionibacterium acnes SW3CD after 48 hrs by broth microdilution method; format: functional; method in brief: as §2
Cutibacterium acnes [36] = assay: MBC/MIC ratio of Propionibacterium acnes EG7NS; format: functional; method in brief: as §3
Cutibacterium acnes [37] = assay: Antibacterial activity against drug-resistant Propionibacterium acnes SW3CD after 72 hrs; format: functional; method in brief: as §1
Staphylococcus aureus [38] = assay: Antibacterial activity against methicillin-resistant Staphylococcus aureus after 20 to 24 hrs by broth microdilution method
Cutibacterium acnes [39] = assay: Antibacterial activity against drug-resistant Propionibacterium acnes EG7NS after 48 hrs by broth microdilution method; format: functional; method in brief: as §2
Cutibacterium acnes [40] = assay: Antibacterial activity against drug-resistant Propionibacterium acnes P95 after 72 hrs; format: functional; method in brief: as §1
Corynebacterium jeikeium = assay: Antibacterial activity against Corynebacterium jeikeium after 48 hrs by broth microdilution method; format: functional; method in brief: as §4
Cutibacterium acnes [41] = assay: Antibacterial activity against drug-resistant Propionibacterium acnes SW10 after 48 hrs by broth microdilution method; format: functional; method in brief: as §2
Cutibacterium acnes [42] = assay: Antibacterial activity against drug-resistant Propionibacterium acnes SW16 after 48 hrs by broth microdilution method; format: functional; method in brief: as §2

CC[C@H]1OC(=O)[C@H](C)[C@@H](O[C@H]2C[C@@](C)(OC)[C@@H](O)[C@H](C)O2)[C@H](C)[C@@H](O[C@@H]2O[C@H](C)C[C@H](N(C)C)[C@H]2O)[C@](C)(O)C[C@@H](C)C(=O)[C@H](C)[C@@H](O)[C@]1(C)O [ERYTHROMYCIN]
MBC (Cutibacterium acnes [1]): > 32 µg/mL | MIC (Cutibacterium acnes [2]): > 512 µg/mL | MIC (Staphylococcus aureus [3]): 3.26 µg/mL (≈ 4.44 µM) | MIC (Cutibacterium acnes [4]): 2 µg/mL (≈ 2.73 µM) | MIC (Cutibacterium acnes [5]): > 512 µg/mL | MIC (Cutibacterium acnes [6]): 0.125 µg/mL (≈ 0.17 µM) | MIC (Cutibacterium acnes [7]): > 512 µg/mL | MIC [8]: 0.14 µg/mL (≈ 0.191 µM) | MIC (Cutibacterium acnes [9]): ≤ 0.06 µg/mL | MIC (Cutibacterium acnes [10]): > 512 µg/mL | Ratio (Cutibacterium acnes [11]): >8 | MIC [12]: 3 µg/mL (≈ 4.09 µM) | MIC (Cutibacterium acnes [13]): ≤ 0.06 µg/mL | MIC (Cutibacterium acnes [14]): 2 µg/mL (≈ 2.73 µM) | MIC [15]: 0.5 µg/mL (≈ 0.681 µM) | MIC (Cutibacterium acnes [16]): 0.125 µg/mL (≈ 0.17 µM) | MIC (Cutibacterium acnes [17]): ≤ 0.06 µg/mL | MIC [18]: 0.09 µg/mL (≈ 0.123 µM) | MIC (Cutibacterium acnes [19]): > 512 µg/mL | MIC [20]: 1.47 µg/mL (≈ 2 µM) | MIC (Cutibacterium acnes [21]): ≤ 0.06 µg/mL | MIC (Cutibacterium acnes [22]): 4 µg/mL (≈ 5.45 µM) | MIC (Cutibacterium acnes [23]): 4 µg/mL (≈ 5.45 µM) | MIC (Streptococcus pyogenes): 0.32 µg/mL (≈ 0.436 µM) | MIC (Cutibacterium acnes [24]): > 512 µg/mL | Ratio (Cutibacterium acnes [25]): >=2 | MIC [26]: 1.47 µg/mL (≈ 2 µM) | MIC [27]: 1.47 µg/mL (≈ 2 µM) | MIC (Cutibacterium acnes [28]): ≤ 0.06 µg/mL | MIC (Cutibacterium acnes [29]): > 512 µg/mL | MIC [30]: 0.125 µg/mL (≈ 0.17 µM) | MIC (Staphylococcus aureus [31]): 3.26 µg/mL (≈ 4.44 µM) | MIC (Cutibacterium acnes [32]): > 512 µg/mL | MIC (Cutibacterium acnes [33]): ≤ 0.06 µg/mL | MIC (Cutibacterium acnes [34]): > 512 µg/mL | MIC (Cutibacterium acnes [35]): ≤ 0.06 µg/mL | Ratio (Cutibacterium acnes [36]): >=533 | MBC (Cutibacterium acnes [37]): 0.125 µg/mL (≈ 0.17 µM) | MIC (Staphylococcus aureus [38]): 3.26 µg/mL (≈ 4.44 µM) | MIC (Cutibacterium acnes [39]): ≤ 0.06 µg/mL | MBC (Cutibacterium acnes [40]): > 32 µg/mL | MIC (Corynebacterium jeikeium): 1.47 µg/mL (≈ 2 µM) | MIC (Cutibacterium acnes [41]): ≤ 0.06 µg/mL | MIC (Cutibacterium acnes [42]): ≤ 0.06 µg/mL
